This note sets out measurements from ChEMBL document CHEMBL4196021, “Targeting G-quadruplex DNA structures in the telomere and oncogene promoter regions by benzimidazole‒carbazole ligands” (Eur J Med Chem, 2018).

Each structure is given as a SMILES string.

For the first experiment, the target named is Quadruplex DNA. Description: Displacement of thiazole orange from human telomeric G-quadruplex DNA after 5 mins in presence of KCl by fluorescence assay. The class given is nucleic-acid assay. In outline: (§1)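 Thiazole orange displacement from a G4 DNA–TO complex (1 µM TO + 0.5 µM G4 DNA) in 10 mM Tris-HCl pH 7.4, 100 mM KCl, 0.1 mM EDTA. Ligand was added in increasing steps, with 5 min incubation each. Fluorescence read at ex 501/em 531 nm; % displacement = 100 − (Ft/F0 × 100). DC50 is the ligand concentration giving 50% displacement, read from plots; average of two independent experiments.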
On to `C[n+]1ccc(-c2c3nc(c(-c4cc[n+](C)cc4)c4ccc([nH]4)c(-c4cc[n+](C)cc4)c4nc(c(-c5cc[n+](C)cc5)c5ccc2[nH]5)C=C4)C=C3)cc1`, for which the DC50 turned out to be 470 nM.

For the next experiment, the target named is Quadruplex DNA. Description: Displacement of thiazole orange from human c-Myc G-quadruplex DNA after 5 mins in presence of KCl by fluorescence assay. The class given is nucleic-acid assay. Summed up:
as §1
`C[n+]1ccc(-c2c3nc(c(-c4cc[n+](C)cc4)c4ccc([nH]4)c(-c4cc[n+](C)cc4)c4nc(c(-c5cc[n+](C)cc5)c5ccc2[nH]5)C=C4)C=C3)cc1`: the DC50 was 380 nM.

A further experiment deals with Quadruplex DNA. Description: Displacement of thiazole orange from human Bcl2 G-quadruplex DNA after 5 mins in presence of KCl by fluorescence assay. It is filed as nucleic-acid assay. In outline:
as §1
Consider `C[n+]1ccc(-c2c3nc(c(-c4cc[n+](C)cc4)c4ccc([nH]4)c(-c4cc[n+](C)cc4)c4nc(c(-c5cc[n+](C)cc5)c5ccc2[nH]5)C=C4)C=C3)cc1`, for which the DC50 came out at 430 nM.

A further experiment addresses Quadruplex DNA. As to the kind of experiment: Displacement of thiazole orange from human c-Kit1 G-quadruplex DNA after 5 mins in presence of KCl by fluorescence assay. The class given is nucleic-acid assay. In outline: as §1
For `C[n+]1ccc(-c2c3nc(c(-c4cc[n+](C)cc4)c4ccc([nH]4)c(-c4cc[n+](C)cc4)c4nc(c(-c5cc[n+](C)cc5)c5ccc2[nH]5)C=C4)C=C3)cc1`, the DC50 came to 320 nM.

Another experiment addresses Quadruplex DNA. As to the kind of experiment: Displacement of thiazole orange from human c-Kit2 G-quadruplex DNA after 5 mins in presence of KCl by fluorescence assay. The class given is nucleic-acid assay. Summed up: as §1
On to `C[n+]1ccc(-c2c3nc(c(-c4cc[n+](C)cc4)c4ccc([nH]4)c(-c4cc[n+](C)cc4)c4nc(c(-c5cc[n+](C)cc5)c5ccc2[nH]5)C=C4)C=C3)cc1`, for which the DC50 came out at 350 nM.

Another experiment has as its target Quadruplex DNA. As to the kind of experiment: Displacement of thiazole orange from human VEGF G-quadruplex DNA after 5 mins in presence of KCl by fluorescence assay. It is filed as nucleic-acid assay. In outline: as §1
With `C[n+]1ccc(-c2c3nc(c(-c4cc[n+](C)cc4)c4ccc([nH]4)c(-c4cc[n+](C)cc4)c4nc(c(-c5cc[n+](C)cc5)c5ccc2[nH]5)C=C4)C=C3)cc1`, the DC50 was 310 nM.

For another experiment, the system named is Calf thymus DNA. As to the kind of experiment: Displacement of thiazole orange from calf thymus duplex DNA after 5 mins in presence of KCl by fluorescence assay. It is filed as nucleic-acid assay, Bos taurus.
Consider `C[n+]1ccc(-c2c3nc(c(-c4cc[n+](C)cc4)c4ccc([nH]4)c(-c4cc[n+](C)cc4)c4nc(c(-c5cc[n+](C)cc5)c5ccc2[nH]5)C=C4)C=C3)cc1`, for which the DC50 came out at 870 nM.

Another experiment relates to Quadruplex DNA. As to the kind of experiment: Binding affinity to human telomeric G-quadruplex DNA assessed as change in melting temperature in presence of KCl by CD spectroscopic method. The class given is nucleic-acid assay. Summed up:
(§2)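 CD melting of 5 µM G4 DNA in 10 mM Tris-HCl pH 7.4, 25 mM KCl, 0.1 mM EDTA. Ligand was present during folding (heating, slow cooling). Spectra 200–400 nm over 20–96 °C in 2 °C steps, buffer blank subtracted. Tm was taken from normalized ellipticity at the positive maximum (262 nm for promoter G4s). ΔTm = ligand-bound minus DNA alone; average of two independent experiments.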
For orientation: ΔTm means the change in melting temperature against a reference sample. In the case of `C[n+]1ccc(-c2c3nc(c(-c4cc[n+](C)cc4)c4ccc([nH]4)c(-c4cc[n+](C)cc4)c4ccc([nH]4)c(-c4cc[n+](C)cc4)c4nc2C=C4)C=C3)cc1`, the ΔTm is 15.6 °C.

Another experiment relates to Quadruplex DNA. Description: Binding affinity to human c-Myc G-quadruplex DNA assessed as change in melting temperature in presence of KCl by CD spectroscopic method. The class given is nucleic-acid assay. In outline: as §2
Turning to `C[n+]1ccc(-c2c3nc(c(-c4cc[n+](C)cc4)c4ccc([nH]4)c(-c4cc[n+](C)cc4)c4ccc([nH]4)c(-c4cc[n+](C)cc4)c4nc2C=C4)C=C3)cc1`, the ΔTm was 11 °C.

For the next experiment, the system named is Quadruplex DNA. As to the kind of experiment: Binding affinity to human Bcl2 G-quadruplex DNA assessed as change in melting temperature in presence of KCl by CD spectroscopic method. The class given is nucleic-acid assay. Summed up: as §2
As for `C[n+]1ccc(-c2c3nc(c(-c4cc[n+](C)cc4)c4ccc([nH]4)c(-c4cc[n+](C)cc4)c4ccc([nH]4)c(-c4cc[n+](C)cc4)c4nc2C=C4)C=C3)cc1`, the ΔTm stood at 14.3 °C.

The test system of the next experiment is Quadruplex DNA. As to the kind of experiment: Binding affinity to human c-Kit1 G-quadruplex DNA assessed as change in melting temperature in presence of KCl by CD spectroscopic method. The class given is nucleic-acid assay. In outline:
as §2
On to `C[n+]1ccc(-c2c3nc(c(-c4cc[n+](C)cc4)c4ccc([nH]4)c(-c4cc[n+](C)cc4)c4ccc([nH]4)c(-c4cc[n+](C)cc4)c4nc2C=C4)C=C3)cc1`, for which the ΔTm came to 15.1 °C.

Another experiment relates to Quadruplex DNA. As to the kind of experiment: Binding affinity to human c-Kit2 G-quadruplex DNA assessed as change in melting temperature in presence of KCl by CD spectroscopic method. The class given is nucleic-acid assay. In outline: as §2
With `C[n+]1ccc(-c2c3nc(c(-c4cc[n+](C)cc4)c4ccc([nH]4)c(-c4cc[n+](C)cc4)c4ccc([nH]4)c(-c4cc[n+](C)cc4)c4nc2C=C4)C=C3)cc1`, the ΔTm worked out at 15.5 °C.

In another experiment the test system is Quadruplex DNA. As to the kind of experiment: Binding affinity to human VEGF G-quadruplex DNA assessed as change in melting temperature in presence of KCl by CD spectroscopic method. It is filed as nucleic-acid assay. In outline:
as §2
On to `C[n+]1ccc(-c2c3nc(c(-c4cc[n+](C)cc4)c4ccc([nH]4)c(-c4cc[n+](C)cc4)c4ccc([nH]4)c(-c4cc[n+](C)cc4)c4nc2C=C4)C=C3)cc1`, for which the ΔTm worked out at 12.3 °C.
